High-throughput results as filed in PubChem.
M4 antag = CHRM4 antagonism in calcium assay; inhibition, % at 3 µM; AID 624125; CHO-hM4 cells, ACh EC80, Fluo-8 calcium fluorescence; hit rate 0.73% among 360,000;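 active = inhibition above its plate's cutoff, the mean inhibition of sample wells plus 3 SD, cut at about 27% in these data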
M5 ag = agonists of human muscarinic M5 receptor (CHRM5). P08912. CHO-K1 hM5 cells, Fluo-8 calcium fluorescence; 0% DMSO wells, 100% maximal acetylcholine response. activation, % at 3 µM. hit rate 0.19% among 360,000;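 active = activation above the run's mean over test compounds plus 3 SD, cut at about 23% in these data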;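 also: signal is peak over basal fluorescence ratio across the kinetic read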
Target sequence (P08912 whole entry, looked up): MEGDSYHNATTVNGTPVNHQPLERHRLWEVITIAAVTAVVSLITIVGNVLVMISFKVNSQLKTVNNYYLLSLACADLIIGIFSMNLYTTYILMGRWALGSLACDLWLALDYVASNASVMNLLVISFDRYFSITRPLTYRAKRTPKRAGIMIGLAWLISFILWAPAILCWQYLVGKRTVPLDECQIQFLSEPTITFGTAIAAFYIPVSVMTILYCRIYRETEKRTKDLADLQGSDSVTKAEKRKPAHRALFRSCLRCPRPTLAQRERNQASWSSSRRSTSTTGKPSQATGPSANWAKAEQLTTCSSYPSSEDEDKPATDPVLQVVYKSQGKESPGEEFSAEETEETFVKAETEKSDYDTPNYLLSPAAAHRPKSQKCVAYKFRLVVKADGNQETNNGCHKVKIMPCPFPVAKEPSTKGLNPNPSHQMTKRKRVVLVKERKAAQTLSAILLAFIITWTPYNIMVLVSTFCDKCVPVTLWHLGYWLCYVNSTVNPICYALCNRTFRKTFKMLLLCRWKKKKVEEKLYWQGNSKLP
M4 ag = agonists of human muscarinic M4 receptor (CHRM4); hit rate 0.14% among 360,000; P08173; AID 624127; activation, % at 3 µM; CHO-K1 hM4/Gqi5, Fluo-8 calcium fluorescence; vehicle 0%, full acetylcholine response 100%;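 active = activation above the run mean over all test wells plus 3 SD, cut at about 32% in these data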;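 also: peak over basal fluorescence ratio per well then scaled between controls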
M5 antag = CHRM5 antagonism in calcium assay; CHO-hM5 cells, Fluo-8 calcium fluorescence, ACh EC80; AID 624040; inhibition, % at 3 µM; hit rate 0.59% among 360,000;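 active = inhibition above a per-plate cutoff, the mean of that plate's test compounds plus 3 SD, cut at about 27% in these data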
M5 PAM = potentiates acetylcholine response at human M5 receptor; P08912; CHO-K1 hM5, Fluo-8 calcium, ACh EC20 PAM; 0% = ACh EC20, 100% = ACh EC100; activation, % at 3 µM; hit rate 0.3% among 360,000;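 active = activation above the run cutoff, the mean activation of all test compounds plus 3 SD, cut at about 18% in these data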
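System: CHO-K1 hM5 cells. Reagent: acetylcholine, EC20 level. Compound dosing: single dose, 3 µM nominal final test concentration. Timing: Post-acetylcholine fluorescence recording 140 s. Detection: Fluo-8 calcium fluorescence. Read-out: % activation, ACh-normalized. Benchmarks: ACh EC20 and EC100 wells. Repeats: singlicate, one well per test compound.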
CHRM4 PAM = CHRM4 positive allosteric modulation; CHO-K1 hM4/Gqi5, Fluo-8 calcium fluorescence, ACh EC20; 0% = ACh EC20, 100% = maximal ACh; hit rate 0.4% among 360,000; activation, % at 3 µM;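 active = activation above its plate's cutoff, the mean activation of sample wells plus 3 SD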
Numbers stand for hits; – = inactive. A selection: hits, their analogues and other compounds. The true share with any hit is near 1.9%.

SMILES	M4 antag	M5 ag	M4 ag	M5 antag	M5 PAM	CHRM4 PAM
CS(=O)(=O)N1CCN(C(=O)Cc2ccc(Br)cc2)CC1	–	–	–	–	–	–
NC(=O)c1nc(C(=O)N2CCN(c3ccccc3)CC2)c2ccccc2n1	–	–	–	–	20	–
Cc1ccc(-c2cc(C(=O)N3CCN(c4ccccc4O)CC3)c3ccccc3n2)cc1	–	–	–	–	–	–
COc1ccc(CC(=S)NCCc2ccccc2)cc1	–	–	–	–	–	–
CCOC(=O)c1c(NC(=O)C(C)N2CCN(C(=O)c3ccco3)CC2)sc2c1CCCC2 (stereo not drawn)	49	27	41	–	–	–
CCOC(=O)[C@H]1[C@H]2COc3ccc(Cl)cc3[C@@H]2N2C(=O)c3ccc(Cl)cc3NC(=O)[C@@]12C	–	–	–	–	–	–
CC1CCN(c2ccc3c(c2)S(=O)(=O)c2cccc(C(=O)NC[C@@H]4CCCO4)c2C3=O)CC1	–	–	–	–	–	–
CC(=O)c1ccc(N2CCN(C(=O)/C=C/c3ccc(S(=O)(=O)NCc4ccco4)cc3)CC2)cc1	37.5	–	–	–	–	–
CC(=O)Nc1ccc(C(=O)OCC(=O)Nc2ccc(N3CCOCC3)cc2)cc1	–	–	–	–	–	–
COc1cc(C=O)ccc1OCCCOc1ccccc1C(=O)O	–	–	–	–	–	32
CCCN1C(=O)/C(=C/c2ccc(N3CCOCC3)cc2)NC1=S	–	–	–	–	–	–
Cc1cc(C)c2[nH]c(C(=O)Nc3ccc(F)cc3Br)cc2c1	–	–	–	–	–	–
O=C(/C=C/c1ccc(F)cc1)NC(=S)N1CCN(c2ccccn2)CC1	–	–	–	–	19	–
O=C1NCCc2c1[nH]c1c(Cl)ccc(Cl)c21	–	–	–	–	20.6	–
O=[N+]([O-])c1cccc(/C=N/Nc2nnc(-c3ccccc3)c(-c3ccccc3)n2)c1	–	–	–	–	–	34
COc1cccc(/C=C2\CCC(C3CCCC3)C2=O)c1 (stereo not drawn)	–	–	–	–	–	–
CC(C)Cn1c(N)c(C(=O)CSc2nnc(C3CC3)n2C2CC2)c(=O)n(C)c1=O	–	–	–	–	–	–
COc1ccccc1CNC(=O)c1cccc(S(=O)(=O)N(C)c2ccccc2)c1	–	–	–	–	–	–
Cc1ccc(C)n1-c1ccc(C(=O)NCc2ccncc2)cc1	–	–	–	–	–	–
C=CCNC(=S)Nc1ccccc1-c1nnc2n1CCCCC2	–	–	–	30	–	–
Cc1nn(CC(=O)Nc2nccs2)c(C)c1[N+](=O)[O-]	–	–	–	–	–	–
COC(=O)Cc1ccc(OC2(C)CCN(Cc3ccccc3OC(F)F)C2)cc1 (stereo not drawn)	55.5	–	–	–	–	–
O=C([O-])c1ccccc1-[n+]1c(-c2ccccc2)cc(-c2ccccc2)cc1-c1ccccc1	61	–	–	–	–	–
Cc1cc(C)c2c(N)c(C(=O)NC3CC3)sc2n1	66.8	–	56.1	–	–	34.0
O=C(OC1CCOC1=O)c1ccc(Cl)c(S(=O)(=O)N2CCOCC2)c1 (stereo not drawn)	–	–	–	–	–	–
SMILES	M4 antag	M5 ag	M4 ag	M5 antag	M5 PAM	CHRM4 PAM
c1ccc(CNc2nc(NCc3ccccc3)c3sccc3n2)cc1	71	32	89	44	–	–
Cc1noc(C)c1C(=O)Nc1ccc(S(=O)(=O)N2CCC(C)CC2)cc1	–	–	–	–	–	–
CCCCN1C(=O)/C(=C/C=C2\SCCN2C)SC1=S	–	40.5	–	–	–	–
CCCC(=O)N/N=C1\CS(=O)(=O)N(C)c2ccsc21	51	–	–	–	–	–
COc1ccc(NC(=O)c2cc(C)cc(C)c2)cc1S(=O)(=O)N1CCCCC1	–	–	–	–	–	–
COc1ccc(CCn2c(NN=C3CCCCC3)nc3c2c(=O)[nH]c(=O)n3C)cc1	–	–	–	–	–	13.8
Cc1ccc(NC(=O)c2cc(N3C(=O)C=CC3=O)ccc2N2CCOCC2)cc1	–	–	–	–	21	–
O=c1c(-c2ccco2)[n+]([O-])c2ccccc2n1OCc1c(F)cccc1F	–	–	–	–	19	–
O=C(NC1CCCC1)c1nc(-c2ccco2)oc1-c1ccccc1	–	–	–	–	–	–
Nc1cc([N+](=O)[O-])ccc1Nc1ccc(O)cc1	–	–	–	32	–	–
Cc1cc(CNC[C@H]2O[C@@H](n3cnc4c(N)ncnc43)[C@H](O)[C@@H]2O)no1	–	–	–	–	–	–
O=C(c1ccccc1Nc1ccc(SC(F)F)cc1)N1CCCCC1	–	–	–	–	–	36
CCOC(=O)C1[C@H]2C(=O)N(C(C)c3ccc(OC)cc3)C[C@]23C=C[C@H]1O3 (stereo partly drawn)	75	–	–	–	–	–
O=C(O)c1ccccc1/C=N/NC(=S)NCc1ccccc1	–	–	–	32.3	34.5	–
Cc1ccc(-n2c(-c3ccco3)n[nH]c2=S)cc1	–	–	–	–	–	–
COC(=O)CCCC1=CC2=CC(=O)C(C)(OC(=O)c3cccs3)C(=O)C2=CN1c1ccc(OC)cc1 (stereo not drawn)	26.8	–	–	–	–	–
Cc1cnc(C(=O)N2CCN(S(=O)(=O)c3cccc(Br)c3)CC2)cn1	–	–	–	–	–	–
CCN(CC)CCCOC(=O)C(c1ccccc1)c1ccccc1	91	–	–	98	–	–
COc1ccc(NC(=O)COc2ccccc2)cc1Cl	–	–	–	–	–	–
COc1cc(OC)nc(NC(=O)CSc2nnc(-c3ccccc3)n2C2CCCCC2)n1	–	–	–	–	25.4	–
COc1ccc(C)cc1NC(=O)CSc1nnc2ccc(-c3ccncc3)nn12	27	–	–	–	–	–
O=C(CC(c1ccccc1)c1cc(Cl)ccc1O)N1CCCC1 (stereo not drawn)	–	–	–	–	–	–
NC(=O)NN=C1C2CCCC1C(c1ccccc1)NC2c1ccccc1 (stereo not drawn)	49	–	–	–	–	–
COC(=O)c1ccc(NC(=O)Nc2ccc(F)c(Cl)c2)cc1	–	–	–	31	–	–
O=S1(=O)CC(N2CCCCC2)CN1Cc1ccc(F)cc1 (stereo not drawn)	–	–	–	–	–	–
COc1cccc(-c2oc3c(c2-c2ccc(Br)nc2)C(O)CCC3)c1 (stereo not drawn)	–	–	–	–	–	–
N=C1/C(=C\c2coc3ccccc3c2=O)C(=O)N=C2SC(c3ccncc3)=NN12	28.3	65.0	41.2	51.5	–	–
O=C(NC(NC(=S)Nc1ccccc1)C(Cl)(Cl)Cl)c1cccc(Cl)c1 (stereo not drawn)	–	–	–	44	–	–
